Source: ChEMBL document CHEMBL1129350, “Hypoxia-selective antitumor agents. 13. Effects of acridine substitution on the hypoxia-selective cytotoxicity and metabolic reduction of the bis-bioreductive agent nitracrine N-oxide” (J Med Chem, 1996)

Key:
CHO-AA8 [1] = experiment: Inhibitory activity against aerobic growth of AA8 cells.; format: functional, cell-based; conditions: Cricetulus griseus
How it was run: (§1)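 Growth inhibition: 200 log-phase AA8 or 300 UV4 cells were seeded per well. One day later they were exposed to drug for 18 h under aerobic conditions (5% CO₂) in αMEM with 5% fetal calf serum. Cell mass was measured as protein by methylene blue staining 72–78 h after drug removal. IC50 is the concentration reducing cell mass to 50% of the mean of eight controls on the same plate. HF is IC50(AA8)/IC50(UV4).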

CHO-AA8 [2] = experiment: Concentration needed to reduce cell survival to 10% of control values, using 1 hour exposure of plateau phase AA8 cells at 10e6 cells/ml; format: functional, Cricetulus griseus
How it was run: (§2)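 Plateau-phase AA8 cells at 10⁶/mL in magnetically stirred 10 mL suspensions in αMEM with 5% fetal calf serum, continuously gassed with 5% CO₂ in air or N₂. Cells and drug solutions were pre-equilibrated under the gas phase for 60 min before mixing, then exposed for 1 h. Clonogenic survival was read as plating efficiency. C10 is the concentration lowering plating efficiency to 10% of concurrent untreated controls. The air/N₂ ratio is C10(air)/C10(N₂).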

[3] = Air/N2 ratio = C10(air)/C10(nitrogen); how it was run: as §2
Mus musculus = experiment: Maximum tolerated ip dose for male C3H/HeN mice.; format: functional
How it was run: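 Compounds formulated in water, injected ip at 0.01 mL/g into male C3H/HeN mice (20–25 g); groups of six mice, dose increments of 1.33-fold, observed 28 days. MTD taken as highest dose causing no deaths or unacceptable morbidity.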

[4] = Inhibitory activity against aerobic growth of UV4cells, Hypersensitivity factor is the ratio of IC50(AA8) to IC50(UV4).; format: functional; how it was run: as §1
[5] = Spheroid resistance factor which is defined as the ratio C10 (intact)/ C10 (dissociated) EMT6 cells; format: functional
How it was run: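 EMT6/Ak spheroids were grown in αMEM with 10% FBS in spinner flasks to about 1000–1400 μm diameter. For dissociated cells, spheroids were treated with pronase 0.5 mg/mL and DNAase I 1 mg/mL for 30 min at 37 °C, washed, then exposed to drug for 1 h. Intact spheroids were exposed at 1 spheroid/mL in stirred vials for 1 h before dissociation and plating. Both exposures used about 2 × 10⁵ cells/mL, 5% CO₂/20% O₂, 37 °C. C10 was interpolated from at least four concentrations per survival curve. SRF is C10(intact)/C10(dissociated). Results are mean ± SEM of independent experiments.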

EMT6 (Mus musculus) = experiment: Concentration resulting in 10% survival in dissociated EMT6 spheroid cell suspension

Structure (SMILES) | IC50 (CHO-AA8 [1]) | C10 (CHO-AA8 [2]) | Ratio [3] | MTD (Mus musculus) | Ratio [4] | Ratio [5] | C10 (EMT6 (Mus musculus))
Cc1cccc2c(NCCCN(C)C)c3c([N+](=O)[O-])ccc(C)c3nc12 | 0.19 µM | 9.6 µM | 11 | 20 µM/kg | 22 |  | 
COc1cccc2c(NCCCN(C)C)c3c([N+](=O)[O-])ccc(OC)c3nc12 | 0.51 µM | 47 µM | 14 | 100 µM/kg | 11 |  | 
C[N+](C)([O-])CCCNc1c2ccccc2nc2cccc([N+](=O)[O-])c12 | 2.7 µM | 61 µM | 820 | 15 µM/kg | 15 | 7 | 1.9 µM
CN(C)CCCNc1c2ccccc2nc2cccc([N+](=O)[O-])c12 [NITRACRINE] |  | 0.4 µM | 5.1 | 0.3 µM/kg | 15 | 10.7 | 0.11 µM
Cc1ccc([N+](=O)[O-])c2c(NCCCN(C)C)c3ccccc3nc12 | 0.053 µM | 1.5 µM | 6.9 | 0.2 µM/kg | 13 |  | 
COc1cccc2c(NCCC[N+](C)(C)[O-])c3c([N+](=O)[O-])ccc(OC)c3nc12 | 150 µM | 59000 µM | 2770 | 450 µM/kg | 14 |  | 
COc1cc(OC)c2nc3ccccc3c(NCCC[N+](C)(C)[O-])c2c1[N+](=O)[O-] | 1960 µM | 20000 µM | 1.2 | 800 µM/kg | 0.9 |  | 
Cc1ccc([N+](=O)[O-])c2c(NCCC[N+](C)(C)[O-])c3ccccc3nc12 | 5.4 µM | 47 µM | 150 | 15 µM/kg | 29 |  | 
COc1ccc([N+](=O)[O-])c2c(NCCCN(C)C)c3ccccc3nc12 | 0.47 µM | 16 µM | 11 | 15 µM/kg | 14 | 7.7 | 1.7 µM
COc1ccc([N+](=O)[O-])c2c(NCCC[N+](C)(C)[O-])c3ccccc3nc12 | 130 µM | 15700 µM | 1250 | 100 µM/kg | 43 | 1.9 | 300 µM
COc1ccc2nc3ccccc3c(NCCC[N+](C)(C)[O-])c2c1[N+](=O)[O-] | 84 µM | >300 µM |  | 300 µM/kg |  |  | 
Cc1cccc2c(NCCC[N+](C)(C)[O-])c3c([N+](=O)[O-])ccc(C)c3nc12 | 6.8 µM | 60 µM | 54 | 15 µM/kg | 32 |  | 
COc1cc(OC)c2nc3ccccc3c(NCCCN(C)C)c2c1[N+](=O)[O-] | 47 µM | 500 µM | 2.3 | 300 µM/kg | 1.3 |  | 
COc1ccc2nc3ccccc3c(NCCCN(C)C)c2c1[N+](=O)[O-] | 2.9 µM | >60 µM |  |  | 4.6 |  | 
